MrgX1 PAM: human MrgX1 positive allosteric modulation, primary screen. AID 588675. B-score at 10 µM. MrgX1-HEK293, Fluo-4 calcium flux, FDSS; stronger effect = higher value. 310,000 tested, 0.63% active. Q96LB2;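 active = plate-corrected calcium response at least 3 library SD above typical, normal starting fluorescence, not activating the receptor alone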;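 note: compound read alongside a low EC10 to EC30 dose of BAM8-22 agonist; peak minus trough fluorescence over baseline measured at the second addition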
Target sequence (Q96LB2 whole entry, looked up): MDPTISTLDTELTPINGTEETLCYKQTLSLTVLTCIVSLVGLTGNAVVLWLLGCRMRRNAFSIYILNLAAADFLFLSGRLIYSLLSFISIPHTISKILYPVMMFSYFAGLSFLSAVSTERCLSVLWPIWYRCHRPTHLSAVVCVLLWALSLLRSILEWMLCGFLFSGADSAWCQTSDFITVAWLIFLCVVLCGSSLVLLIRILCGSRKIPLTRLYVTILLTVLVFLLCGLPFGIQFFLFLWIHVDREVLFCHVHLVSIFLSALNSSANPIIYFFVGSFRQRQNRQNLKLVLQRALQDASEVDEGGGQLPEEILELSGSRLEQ
MrgX1 agonist: agonists of human MrgX1 receptor. Q96LB2. MrgX1-HEK293 cells, Fluo-4 calcium fluorescence, agonist mode; stronger effect = higher value. B-score at 10 µM. 310,000 tested, 0.44% active. AID 588627;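 active = calcium response B-score plate-corrected fluorescence ratio at least 3 library SD, with starting fluorescence B-score inside 5 SD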
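Assay system: stable human MrgX1 HEK293 cell line. Quantity: 15,000 cells per well. Schedule: cells plated overnight, dye loaded 0.5 h 37 °C, 0.5 h room temperature. Detection: Fluo-4 NW calcium-flux fluorescence, kinetic read. Read-out basis: peak-minus-minimum fluorescence over baseline, converted to B scores. Control set: positive and negative control wells on each plate.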
RGS4 act: RGS4 potentiation or activation | B-score at 10 µM | 310,000 tested, 0.92% active | HEK293 M3R/inducible RGS4, carbachol calcium flux Fluo4; stronger effect = lower value;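 active = B-score of the integrated calcium signal more than 4 SD below the library mean, with starting fluorescence not abnormally high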;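 note: negative B-score means reduced calcium response which marks RGS4 activation or potentiation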
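System: HEK293 FlpIn-TREx cells, stable M3R, doxycycline-inducible RGS4. Timing: overnight RGS4 induction, 30 min dye load 37 °C, 20 min compound RT. Also added: carbachol, ECmax concentration. Measured by: Fluo4 fluorescence kinetic imaging of calcium. Evaluation: integrated calcium ratio converted to B score.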
MrgX1 antagonist: blocks BAM8-22 activation of human MrgX1 receptor. MRGX1-HEK293 calcium flux, Fluo-4, BAM8-22 antagonism; stronger effect = lower value. B-score at 10 µM. 310,000 tested, 1.3% active. AID 588676;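 active = calcium-response B-score plate-corrected more than 3 library SD below zero, starting fluorescence within 5 deviations, no agonist response on first addition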;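 note: peak minus trough fluorescence over baseline after final BAM8-22 challenge near maximal dose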
RGS4 inh: inhibitors of human RGS4. P49798. 310,000 tested, 0.45% active. HEK293 M3R/RGS4 inducible, Fluo-4 calcium flux; stronger effect = higher value; triggered by carbachol at its EC20. B-score at 10 µM. AID 463165;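 active = B-score, a plate-corrected calcium signal, over three deviations above library mean, with baseline fluorescence within five deviations of library mean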;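 note: RGS4 expression induced by doxycycline in cells with stable M3 receptor; B-score is computed from the integrated fluorescence ratio over baseline after carbachol; higher B-score means a larger calcium signal and so more RGS4 inhibition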
Target sequence (P49798 whole entry, looked up): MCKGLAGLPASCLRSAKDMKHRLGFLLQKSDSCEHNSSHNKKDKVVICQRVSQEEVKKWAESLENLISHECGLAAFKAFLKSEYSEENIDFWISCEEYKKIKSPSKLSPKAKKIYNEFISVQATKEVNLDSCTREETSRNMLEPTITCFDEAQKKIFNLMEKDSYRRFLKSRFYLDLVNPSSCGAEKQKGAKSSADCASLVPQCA
* hit, by the source's call; i = inactive; · = not tested or not shown. Shown are actives, neighbours in structure and some others; about 3.5% of the full set was active somewhere.

SMILES	MrgX1 PAM	MrgX1 agonist	RGS4 act	MrgX1 antagonist	RGS4 inh
O=C(/C=C/c1ccccc1)c1ccc2c(c1)OCCCCO2	16.1*	i	i	i	i
CC(C)OC(=O)[C@H]1[C@H](c2ccc(Cl)cc2)[C@@](C#N)(C(N)=O)[C@@H]2C=CC(C(N)=O)=CN21	·	·	i	·	i
Cc1cc(C)n(-c2nc(SCCN(C)C)c3c4c(sc3n2)COC(C)(C)C4)n1	i	i	i	i	i
O=C(Nc1ccccc1-c1nnc(SCc2ccccc2)o1)c1ccccc1	i	i	-7.39*	i	i
Cn1nccc1-c1cc(Cl)cc(Cl)c1O	i	i	i	i	i
CN(CC(=O)Nc1ccccc1Br)C(=O)CNC(=O)Cc1cccc2ccccc12	i	i	i	i	i
CCNc1cc(N2CCN(S(=O)(=O)c3ccc4c(c3)CCCC4)CC2)ccc1[N+](=O)[O-]	i	i	i	-7.49*	i
COc1cc(NC(=O)CN(C)C2CCCCC2)c(C)cc1[N+](=O)[O-]	i	i	i	-5.24*	i
Cc1ccc(-n2nnc3c(=O)oc4ccccc4c32)cc1	i	i	i	i	i
O=C(O)CCCNC(=O)CCCNC(=O)C(c1ccccc1)c1ccccc1	i	i	i	i	i
CC(COc1ccccc1Cc1ccccc1)N1CCCCC1 (centres undefined)	i	i	-7.38*	i	i
O=C(O)c1ccc(N=Nc2c(O)[nH]c3cc(Cl)ccc23)cc1	i	i	i	-5.97*	i
CCOC(=O)c1ccc(NC(=O)CSc2nnnn2CCCO)cc1	i	i	i	i	i
COc1ccc(-c2nnc3n2CCCCC3)cc1OC	i	i	i	i	i
CC1=NN(c2ccc(C)cc2C)C(=O)C1C(c1ccccc1)C1C(=O)N(c2ccc(C)cc2C)N=C1C (centres undefined)	i	i	i	i	i
CC(NC(=O)c1sc2cc([N+](=O)[O-])ccc2c1Cl)C(C)(C)C (centres undefined)	6.88*	i	i	i	i
O=C(Nc1cccc(-c2csc(Nc3ccccc3)n2)c1)c1ccccc1	i	i	-7.34*	i	i
NC(=O)c1oc2ccccc2c1NC(=O)C1COc2ccccc2O1 (centres undefined)	i	i	i	i	i
CN1C2CCC1/C(=C\c1ccccc1)C(=O)/C2=C\c1ccccc1	11.5*	i	i	i	i
CC1CC(C)CN(C(=O)c2cc3c(s2)CCC3)C1 (centres undefined)	i	i	i	i	i
COc1ccccc1NC(=O)Cn1nc(-c2ccc(Cl)cc2)c2ccccc2c1=O	i	33.8*	i	i	i
Cc1cccc(N(CC(=O)NC2CCCC2)C(=O)CCC(=O)Nc2ccccn2)c1	i	i	i	i	i
CC(C)=CC(=O)N1CCCC(N2CCN(c3ccc(F)cc3)CC2)C1 (centres undefined)	i	i	i	i	i
Cc1ccc2[nH]c(C(=O)N/N=C/c3ccccc3O)c(C)c2c1	i	i	i	i	i
Cc1ccnc(SCC(=O)c2ccc([N+](=O)[O-])cc2)n1	i	i	i	i	i
SMILES	MrgX1 PAM	MrgX1 agonist	RGS4 act	MrgX1 antagonist	RGS4 inh
CCOc1ccc(C2=C/C(=C/c3cccnc3)C(=O)O2)cc1	27.6*	i	i	i	i
Cc1ccc(/C=C/C(=O)c2ccc([N+](=O)[O-])o2)cc1	i	i	i	i	9.84*
Cc1ccc(C(=O)N/C(=C\c2ccccc2F)c2nc(=S)[nH][nH]2)cc1	i	i	i	i	i
COc1ccc(/C=N/Nc2ncnc3sc(C)c(C)c23)cc1	12*	i	i	i	i
Cc1ccc(C(=O)N2CC(C)OC(C)C2)cc1[N+](=O)[O-] (centres undefined)	i	i	i	-4.96*	i
CCOCCCN(C(=O)CCC(=O)Nc1cc(C)on1)C(C(=O)NC(C)(C)C)c1ccccc1Cl (centres undefined)	i	i	i	i	i
CCC(C)(C)NC(=O)C(c1cccc(OC)c1)N(C(=O)CNC(=O)c1cccs1)c1cccnc1 (centres undefined)	i	i	i	i	i
CN(C)S(=O)(=O)N1CCC(Oc2cccc(C(=O)NC3CCCCC3)c2)CC1	i	i	i	i	i
OC(CNCCC1C=Nc2ccccc21)Cn1c2ccc(Cl)cc2c2cc(Cl)ccc21 (centres undefined)	i	i	i	i	7.4*
O=C(NNS(=O)(=O)c1cc(Cl)c(Cl)cc1Cl)c1cccnc1	i	i	i	-9.19*	i
NC(=O)N/N=C/c1cc(Br)ccc1OC(=O)c1ccccc1	i	i	i	i	i
Cc1onc(-c2ccccc2)c1C(=O)N/N=C/C=C/c1ccccc1	i	i	i	i	i
Cc1cccn2c(CN(C)CCC3CCCCO3)c(C(=O)N3CCCCC3)nc12 (centres undefined)	i	i	i	i	i
COc1ccc(Oc2cc(NN3CCCCC3)c([N+](=O)[O-])cc2[N+](=O)[O-])cc1OC	i	i	-8.2*	i	i
CC(C)CCC(CC(C)O)c1n[nH]c(=S)n1-c1ccccc1 (centres undefined)	i	i	i	-4.85*	i
CSc1ccc(CN2CCC(CO)(CCOc3ccccc3)CC2)cc1	i	i	-6.99*	i	i
COc1cc(C(=O)NCCOc2cc(C)ccc2C(C)C)cc(OC)c1OC	i	i	i	-4.72*	i
Cc1ccc(C(=O)OCC(=O)Nc2sc3c(c2C#N)CCCC3)cc1NC(=O)c1ccco1	i	i	-7.48*	i	i
O=[N+]([O-])CC(c1ccc(F)cc1)c1c[nH]c2ccccc12 (centres undefined)	6.51*	i	i	i	i
Cn1c(N)c(-c2ccccc2)c2ccc([N+](=O)[O-])cc2c1=O	i	29.8*	i	i	i
CC(C)Cn1cnc2c(c(-c3ccccc3)c(-c3ccccc3)n2Cc2ccco2)c1=N	i	i	-10.7*	i	i
N#C/C(=C/Nc1ccccc1F)S(=O)(=O)c1ccc(Cl)cc1	i	i	i	i	i
Cc1cccc(-n2ncc3c(NCc4ccc5c(c4)OCO5)ncnc32)c1	i	i	i	i	i
CN(C)/C=C1\SC(=S)N(c2ccc(F)cc2)C1=O	i	i	i	i	i
O=C(c1ccccc1)C(Nc1ccccn1)c1ccccc1 (centres undefined)	i	i	-7.47*	i	i
CN(C)C(=O)c1cn(-c2ccccc2)nc1-c1cc2ccccc2oc1=O	i	i	i	i	i

High-throughput results deposited in PubChem by Johns Hopkins Ion Channel Center.
